Laboratory results reported in ChEMBL document CHEMBL1255404, “Spread of OXA-48-encoding plasmid in Turkey and beyond” (2010).
≈ marks a conversion by molar mass, not a printed value.

What was measured:
Format in all cases: functional
Escherichia coli [1] = experiment: Antimicrobial activity against Escherichia coli isolate J53 harboring p3A containing beta-lactamase OXA-48 located within transposon Tn1999 by Etest method
In short: (§1)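 β-Lactam MICs read with Etest strips. Strains are E. coli J53 recipient and J53 transconjugants carrying OXA-48-positive plasmids recovered from clinical enterobacterial isolates.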

Escherichia coli [2] = experiment: Antimicrobial activity against Escherichia coli isolate J53 harboring pEnc1 containing beta-lactamase OXA-48 located within transposon Tn1999 by Etest method; in short: as §1
Klebsiella pneumoniae [3] = experiment: Antimicrobial activity against Klebsiella pneumoniae isolate Kp4A expressing beta-lactamase OXA-48 and CTX-M-15 by Etest method
Klebsiella pneumoniae [4] = experiment: Antimicrobial activity against Klebsiella pneumoniae isolate Kp11978 expressing beta-lactamase OXA-48, SHV-2a and TEM-1 by Etest method
Escherichia coli [5] = experiment: Antimicrobial activity against Escherichia coli isolate J53 harboring p6A containing beta-lactamase OXA-48 located within transposon Tn1999 by Etest method; in short: as §1
Klebsiella pneumoniae [6] = experiment: Antimicrobial activity against Klebsiella pneumoniae isolate KpI-2 expressing beta-lactamase OXA-48 and CTX-M-15 by Etest method
Escherichia coli [7] = experiment: Antimicrobial activity against Escherichia coli isolate J53 harboring pA-1 containing beta-lactamase OXA-48 located within transposon Tn1999 by Etest method; in short: as §1
Enterobacter cloacae [8] = experiment: Antimicrobial activity against Enterobacter cloacae isolate 1 expressing beta-lactamase OXA-48 and SHV-5 by Etest method
Escherichia coli [9] = experiment: Antimicrobial activity against Escherichia coli isolate J53 harboring pBb containing beta-lactamase OXA-48 located within transposon Tn1999.2 by Etest method; in short: as §1
Escherichia coli [10] = experiment: Antimicrobial activity against Escherichia coli isolate J53 harboring p4A containing beta-lactamase OXA-48 located within transposon Tn1999 by Etest method; in short: as §1
Klebsiella pneumoniae [11] = experiment: Antimicrobial activity against Klebsiella pneumoniae isolate Kp6A expressing beta-lactamase OXA-48 and TEM-150 by Etest method
Klebsiella pneumoniae [12] = experiment: Antimicrobial activity against Klebsiella pneumoniae isolate KpE expressing beta-lactamase OXA-48 and CTX-M-15 by Etest method
Klebsiella pneumoniae [13] = experiment: Antimicrobial activity against Klebsiella pneumoniae isolate KpL expressing beta-lactamase OXA-48 by Etest method
Escherichia coli [14] = experiment: Antimicrobial activity against Escherichia coli isolate J53 harboring pI-2 containing beta-lactamase OXA-48 located within transposon Tn1999.2 by Etest method; in short: as §1
Enterobacter cloacae [15] = experiment: Antimicrobial activity against Enterobacter cloacae isolate 2 expressing beta-lactamase OXA-48 and SHV-5 by Etest method
Klebsiella pneumoniae [16] = experiment: Antimicrobial activity against Klebsiella pneumoniae isolate Kp5A expressing beta-lactamase OXA-48 and SHV-5 by Etest method
Klebsiella pneumoniae [17] = experiment: Antimicrobial activity against Klebsiella pneumoniae isolate KpBIC expressing beta-lactamase OXA-48 by Etest method
In short: (§2)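 MICs of β-lactams read from Etest strips. The test organisms are carbapenem-resistant, OXA-48-positive clinical Enterobacteriaceae isolates recovered from Turkey, Lebanon, Egypt, France and Belgium.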

Escherichia coli [18] = experiment: Antimicrobial activity against Escherichia coli isolate TOP10 harboring pBIC containing beta-lactamase OXA-48 located within transposon Tn1999.2 by Etest method
In short: (§3)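 β-Lactam MICs read with Etest strips. Strains are E. coli TOP10 host and TOP10 transformants made with plasmid DNA extract when conjugation failed. Transformants were selected on LB agar with ticarcillin 50 μg/ml.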

Escherichia coli [19] = experiment: Antimicrobial activity against Escherichia coli isolate J53 harboring pEcA containing beta-lactamase OXA-48 located within transposon Tn1999.2 by Etest method; in short: as §1
Klebsiella pneumoniae [20] = experiment: Antimicrobial activity against Klebsiella pneumoniae isolate Kp7A expressing beta-lactamase OXA-48 by Etest method; in short: as §2
Klebsiella pneumoniae [21] = experiment: Antimicrobial activity against Klebsiella pneumoniae isolate KpBEL expressing beta-lactamase OXA-48 by Etest method; in short: as §2
Escherichia coli [22] = experiment: Antimicrobial activity against Escherichia coli isolate J53 harboring p7A containing beta-lactamase OXA-48 located within transposon Tn1999 by Etest method; in short: as §1
Providencia rettgeri = experiment: Antimicrobial activity against Providencia rettgeri isolate expressing beta-lactamase OXA-48 and TEM-101 by Etest method
Klebsiella pneumoniae [23] = experiment: Antimicrobial activity against Klebsiella pneumoniae isolate Kp3A expressing beta-lactamase OXA-48 by Etest method; in short: as §2
Escherichia coli [24] = experiment: Antimicrobial activity against Escherichia coli isolate J53 harboring pBEL containing beta-lactamase OXA-48 located within transposon Tn1999.2 by Etest method; in short: as §1
Escherichia coli [25] = experiment: Antimicrobial activity against Escherichia coli isolate J53 harboring pL containing beta-lactamase OXA-48 located within transposon Tn1999.2 by Etest method; in short: as §1
Escherichia coli [26] = experiment: Antimicrobial activity against Escherichia coli isolate J53 by Etest method; in short: as §1
Escherichia coli [27] = experiment: Antimicrobial activity against Escherichia coli isolate TOP10 harboring pPR containing beta-lactamase and TEM-101 by Etest method; in short: as §3
Escherichia coli [28] = experiment: Antimicrobial activity against Escherichia coli isolate TOP10 by Etest method; in short: as §3
Klebsiella pneumoniae [29] = experiment: Antimicrobial activity against Klebsiella pneumoniae isolate KpI-1 expressing beta-lactamase OXA-48 and CTX-M-15 by Etest method
Escherichia coli [30] = experiment: Antimicrobial activity against Escherichia coli isolate J53 harboring pI-1 containing beta-lactamase OXA-48 located within transposon Tn1999.2 by Etest method; in short: as §1
Escherichia coli [31] = experiment: Antimicrobial activity against Escherichia coli isolate A expressing beta-lactamase OXA-48 and TEM-150 by Etest method
Klebsiella pneumoniae [32] = experiment: Antimicrobial activity against Klebsiella pneumoniae isolate KpB expressing OXA-48 and CTX-M-15 by Etest method
Escherichia coli [33] = experiment: Antimicrobial activity against Escherichia coli isolate J53 harboring pE containing beta-lactamase OXA-48 located within transposon Tn1999.2 by Etest method; in short: as §1
Escherichia coli [34] = experiment: Antimicrobial activity against Escherichia coli isolate J53 harboring pCF containing beta-lactamase OXA-48 located within transposon Tn1999 by Etest method; in short: as §1
Escherichia coli [35] = experiment: Antimicrobial activity against Escherichia coli isolate J53 harboring p5A containing beta-lactamase OXA-48 located within transposon Tn1999 by Etest method; in short: as §1
Citrobacter freundii = experiment: Antimicrobial activity against Citrobacter freundii isolate expressing beta-lactamase OXA-48 by Etest method
Escherichia coli [36] = experiment: Antimicrobial activity against Escherichia coli isolate J53 harboring pEnc2 containing beta-lactamase OXA-48 located within transposon Tn1999 by Etest method; in short: as §1

C[C@@H](O)[C@H]1C(=O)N2C(C(=O)O)=C(S[C@@H]3CN[C@H](C(=O)Nc4cccc(C(=O)O)c4)C3)[C@H](C)[C@H]12
MIC (Escherichia coli [1]): 0.25 µg/mL (≈ 0.526 µM) | MIC (Escherichia coli [2]): 0.125 µg/mL (≈ 0.263 µM) | MIC (Klebsiella pneumoniae [3]): > 32 µg/mL | MIC (Klebsiella pneumoniae [4]): 64 µg/mL (≈ 135 µM) | MIC (Escherichia coli [5]): 0.12 µg/mL (≈ 0.252 µM) | MIC (Klebsiella pneumoniae [6]): 24 µg/mL (≈ 50.5 µM) | MIC (Escherichia coli [7]): 0.19 µg/mL (≈ 0.4 µM) | MIC (Enterobacter cloacae [8]): 0.5 µg/mL (≈ 1.05 µM) | MIC (Escherichia coli [9]): 0.25 µg/mL (≈ 0.526 µM) | MIC (Escherichia coli [10]): 0.12 µg/mL (≈ 0.252 µM) | MIC (Klebsiella pneumoniae [11]): > 32 µg/mL | MIC (Klebsiella pneumoniae [12]): 3 µg/mL (≈ 6.31 µM) | MIC (Klebsiella pneumoniae [13]): > 16 µg/mL | MIC (Escherichia coli [14]): 0.25 µg/mL (≈ 0.526 µM) | MIC (Enterobacter cloacae [15]): 0.75 µg/mL (≈ 1.58 µM) | MIC (Klebsiella pneumoniae [16]): > 32 µg/mL | MIC (Klebsiella pneumoniae [17]): 2 µg/mL (≈ 4.21 µM) | MIC (Escherichia coli [18]): 0.5 µg/mL (≈ 1.05 µM) | MIC (Escherichia coli [19]): 0.25 µg/mL (≈ 0.526 µM) | MIC (Klebsiella pneumoniae [20]): > 32 µg/mL | MIC (Klebsiella pneumoniae [21]): 4 µg/mL (≈ 8.41 µM) | MIC (Escherichia coli [22]): 0.19 µg/mL (≈ 0.4 µM) | MIC (Providencia rettgeri): > 32 µg/mL | MIC (Klebsiella pneumoniae [23]): > 32 µg/mL | MIC (Escherichia coli [24]): 2 µg/mL (≈ 4.21 µM) | MIC (Escherichia coli [25]): 4 µg/mL (≈ 8.41 µM) | MIC (Escherichia coli [26]): 0.06 µg/mL (≈ 0.126 µM) | MIC (Escherichia coli [27]): 0.75 µg/mL (≈ 1.58 µM) | MIC (Escherichia coli [28]): 0.06 µg/mL (≈ 0.126 µM) | MIC (Klebsiella pneumoniae [29]): 24 µg/mL (≈ 50.5 µM) | MIC (Escherichia coli [30]): 0.25 µg/mL (≈ 0.526 µM) | MIC (Escherichia coli [31]): > 32 µg/mL | MIC (Klebsiella pneumoniae [32]): > 32 µg/mL | MIC (Escherichia coli [33]): 3 µg/mL (≈ 6.31 µM) | MIC (Escherichia coli [34]): 0.25 µg/mL (≈ 0.526 µM) | MIC (Escherichia coli [35]): 0.12 µg/mL (≈ 0.252 µM) | MIC (Citrobacter freundii): > 32 µg/mL | MIC (Escherichia coli [36]): 0.19 µg/mL (≈ 0.4 µM)

CO/N=C(\C(=O)N[C@@H]1C(=O)N2C(C(=O)[O-])=C(C[N+]3(C)CCCC3)CS[C@H]12)c1csc(N)n1
MIC (Escherichia coli [5]): 0.12 µg/mL (≈ 0.25 µM) | MIC (Escherichia coli [9]): < 0.5 µg/mL | MIC (Escherichia coli [10]): 0.12 µg/mL (≈ 0.25 µM) | MIC (Klebsiella pneumoniae [13]): 0.12 µg/mL (≈ 0.25 µM) | MIC (Escherichia coli [14]): 0.12 µg/mL (≈ 0.25 µM) | MIC (Klebsiella pneumoniae [17]): 0.5 µg/mL (≈ 1.04 µM) | MIC (Escherichia coli [18]): 0.5 µg/mL (≈ 1.04 µM) | MIC (Escherichia coli [19]): 0.12 µg/mL (≈ 0.25 µM) | MIC (Klebsiella pneumoniae [20]): 0.5 µg/mL (≈ 1.04 µM) | MIC (Klebsiella pneumoniae [21]): 0.12 µg/mL (≈ 0.25 µM) | MIC (Escherichia coli [22]): 0.5 µg/mL (≈ 1.04 µM) | MIC (Klebsiella pneumoniae [23]): 0.5 µg/mL (≈ 1.04 µM) | MIC (Escherichia coli [24]): 0.12 µg/mL (≈ 0.25 µM) | MIC (Escherichia coli [25]): 0.06 µg/mL (≈ 0.125 µM) | MIC (Escherichia coli [26]): 0.03 µg/mL (≈ 0.0624 µM) | MIC (Escherichia coli [27]): 0.5 µg/mL (≈ 1.04 µM) | MIC (Escherichia coli [30]): 0.12 µg/mL (≈ 0.25 µM) | MIC (Klebsiella pneumoniae [32]): > 512 µg/mL | MIC (Escherichia coli [33]): 0.12 µg/mL (≈ 0.25 µM) | MIC (Escherichia coli [34]): 0.12 µg/mL (≈ 0.25 µM) | MIC (Escherichia coli [35]): 0.12 µg/mL (≈ 0.25 µM)
